The values below come from ChEMBL document CHEMBL3804806, “Synthesis of (Z)-1-(1,3-diphenyl-1H-pyrazol-4-yl)-3-(phenylamino)prop-2-en-1-one derivatives as potential anticancer and apoptosis inducing agents” (Eur J Med Chem, 2016).

pIC50: −log10 of the molar value. Active and inactive are the calls of the source. The calls are words filed in the database; no cut-off is given here.

Data set [1] relates to A549. Nature of the data set: Induction of apoptosis in human A549 cells assessed as loss in mitochondrial membrane potential at antiproliferative IC50 after 24 hrs by rhodamine 123 staining based spectrofluorometry relative to control. It counts as functional. An outline of the steps: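 A549 cells plated at 5×10^5 cells/mL, adhered overnight, then 24 h at IC50. Harvested and incubated with rhodamine-123 (10 µg/mL) in PBS 30 min at room temp, washed. Fluorescence read by spectrofluorometer, ex 480/em 530 nm, vs untreated cells. Mean ± SD of three independent experiments, each in triplicate.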

Data set [2] has as its system A549. Briefly: Induction of apoptosis in human A549 cells assessed as intracellular ROS level at antiproliferative IC50 after 24 hrs by DCFDA staining based fluorescence microscopic analysis relative to control. It counts as functional.
Data set [3] has as its system A549. Nature of the data set: Anti-migratory activity in human A549 cells assessed as disruption of actin fibre assembly after 12 hrs by rhodamine phalloidin/Hoechst 33242 staining based confocal microscopic analysis. It counts as functional, cell-based. The gist of the method: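 A549 cells (1x10⁶/well) grown on coverslips 24 h, then exposed to compounds 12 h. Washed, fixed in 4% paraformaldehyde in PBS, stained with rhodamine-phalloidin (F-actin) and Hoechst 33242 (nuclei), mounted in anti-fade. Examined by confocal microscopy, 20X objective.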

A further data set relates to HT-29. Briefly: Antiproliferative activity against human HT-29 cells after 48 hrs by MTT assay. To be noted: HT-29, 48 h. It counts as functional, cell-based. An outline of the steps: (§1)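 Cells seeded at 3,000-5,000/well by doubling time and grown 24 h (37 °C, 5% CO2). HT-29/U87MG kept in DMEM + 10% FBS; A549/PC-3/HaCaT in RPMI-1640 + 10% FBS. Compounds for 48 h, then MTT 4 h, formazan dissolved in DMSO, A570 minus A630. % inhibition vs DMSO-treated cells; IC50 by probit. Three independent experiments in quadruplicate; mean ± SD.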
(In general: Tetrazolium assays rely on reduction of a dye to a coloured formazan, in cell work by metabolically active cells.)

The nature of data set [4]: Antiproliferative activity against human PC3 cells after 48 hrs by MTT assay. The class given is functional, cell-based. To be noted: PC-3, 48 h. An outline of the steps: as §1
Data set [5] concerns A549. Nature of the data set: Antiproliferative activity against human A549 cells after 48 hrs by MTT assay. To be noted: A549, 48 h. The class given is functional, cell-based. The gist of the method:
as §1

Data set [6] in a line: Antiproliferative activity against human U87MG cells after 48 hrs by MTT assay. The following applies: U-87 MG. It counts as functional, cell-based, U-87MG ATCC. An outline of the steps:
as §1

The test system of the next data set is HaCaT. Nature of the data set: Antiproliferative activity against human HaCaT cells after 48 hrs by MTT assay. It counts as cell-based. The gist of the method: as §1
Data set [7] is described as follows: Selectivity ratio of IC50 for human HaCaT cells to IC50 for human A549 cells. The class given is ADME, cell-based. The following applies: HaCaT cells versus A549 cells, read-out: Ratio IC50. An outline of the steps: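 Ratio built from MTT IC50s: 48 h exposure, absorbance 570 minus 630 nm, inhibition relative to DMSO vehicle, probit-fitted IC50 for HaCaT keratinocytes and A549 cells. Three independent experiments, quadruplicate wells.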

The subject of data set [8] is A549. Nature of the data set: Anti-migratory activity in human A549 cells at antiproliferative IC50 after 24 to 48 hrs by wound healing assay. It counts as functional, cell-based.
In data set [9] the test system is A549. Nature of the data set: Cell cycle arrest in human A549 cells assessed as accumulation at G2/M phase at antiproliferative IC50 after 24 hrs by propidium iodide staining based flow cytometry (reference value: 27.2%). It counts as functional.
Data set [10] deals with A549. Nature of the data set: Induction of apoptosis in human A549 cells assessed as chromatin condensation at antiproliferative IC50 after 24 hrs by Hoechst 33242 staining based confocal microscopic analysis. The class given is functional, cell-based. An outline of the steps: (§2)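 A549 cells (1x10⁶/well) on coverslips exposed 24 h at IC50, then fixed in 4% paraformaldehyde 10 min at 4 °C. Stained with Hoechst 33242 (5 μg/mL) 20 min at room temp. Nuclear morphology examined by confocal microscopy, excitation 350/emission 460 nm, 20X.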

For data set [11], the system named is A549. Briefly: Induction of apoptosis in human A549 cells assessed as nuclear fragmentation at antiproliferative IC50 after 24 hrs by Hoechst 33242 staining based confocal microscopic analysis. The class given is functional, cell-based. An outline of the steps:
as §2

One may read the pIC50 as the IC50 on a negative log10 scale, so that one unit is a factor of ten. The low end stands for a high IC50, the high end for a low IC50. With `O=C(/C=C\Nc1ccc(O)cc1)c1cn(-c2ccccc2)nc1-c1ccc(F)cc1`, the Activity in the data set on A549 [1] came to 30%; in the data set on A549 [9], 41%. Moreover, the “fold change (FC)” value with A549 [2] was 2.1. In addition, the outcome with A549 [3], in the data set with A549 [8], in the data set on A549 [10] and in the data set with A549 [11] was Active. Besides, the pIC50 in the data set on HT-29 is 5.72; in [4], 5.59; with A549 [5], 5.82; in data set [6], 5.33; in the data set on HaCaT, 4.79. The selectivity ratio in data set [7] was found to be 10.

In the case of `COc1ccc(-c2nn(-c3ccccc3)cc2C(=O)/C=C\Nc2ccc(O)cc2)cc1`, the Activity in the data set on A549 [1] is 43.5%; with A549 [9] it was 43.1%. In the data set on A549 [2], the “fold change (FC)” value was 2.1. The outcome in the data set on A549 [3], in the data set on A549 [8], with A549 [10] and in the data set with A549 [11] was Active. Moreover, the pIC50 is 5.61 with HT-29; 5.70 in [4]; 5.56 with A549 [5]; 5.43 in data set [6]; 4.46 with HaCaT. Also, in data set [7], the selectivity ratio worked out at 10.

With `O=C(/C=C\Nc1ccc(O)cc1)c1cn(-c2ccccc2)nc1-c1ccc(Cl)cc1`, the Activity amounted to 45.8% in the data set with A549 [1] and 49.2% in the data set on A549 [9]. Further, in the data set on A549 [2], the “fold change (FC)” value is listed as 2.1. Further, the result with A549 [3], with A549 [8], in the data set with A549 [10] and with A549 [11] was Active. In addition, the negative-log IC50 (pIC50) in the data set with HT-29 is 5.60; in [4], 5.35; in the data set with A549 [5] it was 5.72; in [6], 5.82; in the data set with HaCaT it was 4.65. In data set [7], the selectivity ratio worked out at 10.
